Results as given in ChEMBL document CHEMBL1127332, “Pyrido[2,3-d]pyrimidine angiotensin II antagonists” (J Med Chem, 1994).

How the values were obtained:
[1] = system: Rattus norvegicus; experiment: Maximum percent change in A II supported mean arterial pressure 60 minutes following 3 mg/kg i.d. administration.; assay type: functional; details: Artery, intraduodenal, in the assay text read “at the time of maximum effect following” for “60 minutes following”, read-out: Inhibition
In short: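 Anesthetized rats, ganglion blocked with mecamylamine 3 mg/kg iv, under A II infusion until pressure stabilized. Agent suspended in methyl cellulose and given 3 mg/kg through a duodenal cannula (1 mL/kg). MAP followed for 240 min. Fall expressed as percent of the A II-supported pressure. Maximum change and its time recorded, n = 3. Adjusted AUC between control and treated MAP/time curves.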

[2] = Partition coefficient (logD) (octanol/0.01 N K2HPO4); assay type: physicochemical
In short: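 Distribution coefficient measured between octanol and pH 7.4 phosphate buffer.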

[3] = molecular target: T1, Angiotensin II receptor (AT-1) type-1 (Rattus norvegicus, UniProt P29089+P25095); experiment: In vitro inhibition of specific binding of [125 I] A II to rat liver membrane.
T1 sequence (P29089 whole entry): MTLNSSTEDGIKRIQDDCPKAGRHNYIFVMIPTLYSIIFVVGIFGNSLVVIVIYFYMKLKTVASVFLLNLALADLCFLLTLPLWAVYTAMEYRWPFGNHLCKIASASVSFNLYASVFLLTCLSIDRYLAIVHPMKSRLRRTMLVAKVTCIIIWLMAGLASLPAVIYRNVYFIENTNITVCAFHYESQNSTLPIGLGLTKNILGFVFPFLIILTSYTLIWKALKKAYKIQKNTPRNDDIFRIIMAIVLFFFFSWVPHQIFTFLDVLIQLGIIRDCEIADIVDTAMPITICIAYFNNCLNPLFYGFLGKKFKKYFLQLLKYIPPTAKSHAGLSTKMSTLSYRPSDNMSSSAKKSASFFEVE
T1 sequence (P25095 whole entry): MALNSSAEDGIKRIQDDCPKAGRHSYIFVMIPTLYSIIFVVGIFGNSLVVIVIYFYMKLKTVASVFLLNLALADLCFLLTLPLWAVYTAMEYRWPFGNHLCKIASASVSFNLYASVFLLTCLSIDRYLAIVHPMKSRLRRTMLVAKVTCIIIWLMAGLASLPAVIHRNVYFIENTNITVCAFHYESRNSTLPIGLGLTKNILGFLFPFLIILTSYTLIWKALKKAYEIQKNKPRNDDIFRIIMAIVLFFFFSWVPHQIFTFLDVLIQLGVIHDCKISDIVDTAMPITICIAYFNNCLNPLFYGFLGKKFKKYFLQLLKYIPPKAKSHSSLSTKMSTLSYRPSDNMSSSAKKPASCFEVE
In short: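 Rat liver membrane preparation (AT1 sites), diluted in kit buffer. Nonspecific binding defined with 10⁻⁴ M A II, standard curve 10⁻¹⁰–10⁻⁷ M. Reaction stopped with saline and glass-fiber filtration, then gamma counting.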

[4] = Partition coefficient (logP); assay type: physicochemical; details: octanol/water

logD [2]	IC50 [3] [nM]	logP [4]	Structure (SMILES)	maximum percent change in A II-supported mean arterial pressure at 3 mg/kg [1] [%]
	50.7		Cc1nc(C=O)c2c(n1)N(Cc1ccc(-c3ccccc3-c3nn[nH]n3)cc1)C(=O)CC2	
	1.8	4.45	CCCc1nc(C)nc2c1CCC(=O)N2Cc1ccc(-c2ccccc2-c2nn[nH]n2)cc1	-86
	2.3	3.92	CCc1nc(C)nc2c1CCC(=O)N2Cc1ccc(-c2ccccc2-c2nn[nH]n2)cc1	-104
1.41	13	4.32	Cc1nc(C(C)C)c2c(n1)N(Cc1ccc(-c3ccccc3-c3nn[nH]n3)cc1)C(=O)CC2	-44
	285		Cc1nc(CO)nc2c1CCC(=O)N2Cc1ccc(-c2ccccc2-c2nn[nH]n2)cc1	-30
	94.9		Cc1nc2c(c(C(F)(F)F)n1)CCC(=O)N2Cc1ccc(-c2ccccc2-c2nn[nH]n2)nc1	-41
	24.6		Cc1nc2c(c(C(F)(F)F)n1)CCC(=O)N2Cc1ccc(-c2ccccc2-c2nn[nH]n2)cc1	-68

Continued, compound first:

Structure (SMILES)	logD [2]	IC50 [3] [nM]	logP [4]	maximum percent change in A II-supported mean arterial pressure at 3 mg/kg [1] [%]
Cc1nc(C)c2c(n1)N(Cc1ccc(-c3ccccc3-c3nnn[nH]3)cc1)C(=O)CC2 [TASOSARTAN]	0.49	5.2	3.39	-97
CCCc1nc(C)c2c(n1)N(Cc1ccc(-c3ccccc3-c3nn[nH]n3)cc1)C(=O)CC2		1.35		-58
Cc1nc(C)c2c(n1)N(Cc1ccc(-c3ccccc3-c3nn[nH]n3)cn1)C(=O)CC2		49.4		-34
CCc1nc(C)c2c(n1)N(Cc1ccc(-c3ccccc3-c3nn[nH]n3)cc1)C(=O)CC2		1.3		-76
Cc1nc(C)c2c(n1)N(Cc1ccc(-c3ccccc3-c3nn[nH]n3)cc1)CCC2		170		-20
CCCCc1nc(Cl)c(CO)n1Cc1ccc(-c2ccccc2-c2nnn[nH]2)cc1 [LOSARTAN]				-72
Cc1nc(C)c2c(n1)N(Cc1ccc(-c3ccccc3-c3nn[nH]n3)cc1)C(=O)C(C)C2 (stereo not drawn)		3.2	3.91	-63
Cc1nc(C)c2c(n1)N(Cc1ccc(-c3ccccc3-c3nn[nH]n3)nc1)C(=O)CC2		24.3		-16
Cc1nc(C)c2c(n1)N(Cc1ccc(-c3ccccc3C(=O)[O-])cc1)C(=O)CC2.[K+]		85		-36
Cc1nc(C(C)C)nc2c1CCC(=O)N2Cc1ccc(-c2ccccc2-c2nn[nH]n2)cc1		2.2		-40
Cc1nc(C)c2c(n1)N(Cc1ccc(-c3ccccc3-c3nn[nH]n3)cc1)C(=O)C(C)(C)C2	1.21	3	4.43	-66
